# Screens from PubChem BioAssay.
# HMGR II inh: E. faecalis class II HMG-CoA reductase inhibition; purified E. faecalis HMGR, NADPH absorbance 340 nm kinetic; inhibition, % at 10 µM; 190,000 compounds, 0.41% hits; AID 1066;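 active = inhibition above a set limit, the median over all tested compounds plus 3 SD, cut at about 9.5% in these data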;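 also: enzyme runs in reverse so mevalonate oxidation gives rising NADPH absorbance; 0% = complete reaction with DMSO and 100% = background rate lacking mevalonate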
# MT stabilize HCS: microtubule stabilization, imaging screen. % tubulin-high responders, % at 10 µM. 200,000 compounds, 0.83% hits. HeLa tubulin immunostaining HCS, 24 h; share of cells brighter than vehicle mean+2SD;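 active = plate Z-score above 3 for both tubulin-high and condensed-nucleus cell shares, with cell loss under 80%, at 10 µM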;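 also: anti alpha tubulin signal scored within the nucleus-defined area of each cell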
# PGE2 EP2 inh: EP2 receptor (human) inhibition; P43116; C6 glioma cells expressing human EP2, cAMP TR-FRET; cells stimulated with saturating PGE2; inhibition, % at 25 µM; 260,000 compounds, 0.52% hits; AID 1422;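 active = percent inhibition above 40 after rounding to a whole number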;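 also: rat C6 glioma host cells with rolipram phosphodiesterase inhibitor present; the protocol text gives 20 µM as final concentration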
# Target sequence (P43116 whole entry, looked up): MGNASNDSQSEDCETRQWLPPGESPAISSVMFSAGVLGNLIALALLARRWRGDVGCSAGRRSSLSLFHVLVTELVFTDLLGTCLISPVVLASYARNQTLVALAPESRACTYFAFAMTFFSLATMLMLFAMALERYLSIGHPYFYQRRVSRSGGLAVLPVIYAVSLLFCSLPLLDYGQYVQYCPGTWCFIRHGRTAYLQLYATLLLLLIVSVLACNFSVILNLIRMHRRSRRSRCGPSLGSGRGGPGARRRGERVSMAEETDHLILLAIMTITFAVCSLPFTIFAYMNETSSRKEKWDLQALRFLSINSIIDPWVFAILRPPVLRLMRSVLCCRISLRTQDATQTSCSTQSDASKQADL
# Tb hexokinase: blocks Trypanosoma brucei hexokinase 1 activity | 220,000 compounds, 0.11% hits | recombinant TbHK1, G6PDH-coupled NADH A340 | inhibition, % at 10 µM;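 active = inhibition of 50% or more in the single-dose primary screen; inactive = inhibition below 50%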
# EP2 modulator: EP2 receptor (human) modulation; EP2-expressing cells, cAMP HTRF FRET, PGE2 co-stimulation; induction, % at 25 µM; 260,000 compounds, 0.83% hits; AID 940;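 active = compounds whose cAMP rise, as percent of the full-agonist control response, exceeds 60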;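 also: rat C6 glioma line stably carrying human EP2 under a CMV promoter; the protocol text gives 20 µM as final concentration; 100% = response of wells given 1 µM PGE2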
# bCat nuc transl: modulators of beta-catenin nuclear translocation | HeLa beta-catenin nuclear translocation, immunofluorescence imaging | nuclear translocation activity, % at 5 µM | 190,000 compounds, 0.3% hits;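 active = nuclear translocation activity above 50% at 5 µM, with a well cell count of 50 or more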;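 also: per-cell ratio of nuclear to cytoplasmic median beta-catenin stain intensity; plate controls were DMSO negative control for no effect and GSK-3 inhibitor IX positive control for full effect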
#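 Read-out: Nuclear/cytoplasmic beta-catenin signal ratio, % activation | Assay system: Human HeLa cell line | Times: 24 h compound exposure at 37°C, 5% CO2 | Signal: Fluorescence imaging of beta-catenin antibody stain plus DAPI | Dosing: 5 µM primary, 0.02–20 µM confirmation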
# * marks the source's active call; other numbers are inactive results; ? = inconclusive; . = not tested or not shown; ! = not confirmed by another sample. Compounds with a hit are over-represented: about 2.4% of the library has one in this group of screens.
SMILES,HMGR II inh,MT stabilize HCS,PGE2 EP2 inh,Tb hexokinase,EP2 modulator,bCat nuc transl
CC12CCC(C(=O)NNc3ccccc3)(OC1=O)C2(C)C (stereo not given),-5,2,10,-1,-6,0
CCOc1ccc(NC(=O)COC(=O)C2CC(=O)N(c3ccc(F)cc3)C2)cc1 (stereo not given),.,.,9,.,-28,.
CC(=O)c1ccc(Nc2cc(C)nc3c(C)cc(C)cc23)cc1,2,20*,1,-23,-9,124*
Cc1cc(C)c2c(c1)-c1cc(C)nn1C(c1ccc3c(c1)OCO3)N2 (stereo not given),-1,2,6,-9,64*,-2
CCCCCCCCCCCC1=C(O)C(=O)C=C(O)C1=O,.,.,65*!,.,-15,.
COc1ccc(-c2c(C)nn3c(NCCN4CCOCC4)cc(C)nc23)cc1,.,.,.,.,-72,.
COc1ccc(-c2nc(CN3CCCCC3c3cccnc3)c(C)o2)c(F)c1 (stereo not given),16*,.,11,-4,-4,1
COc1ccc(C2C(C#N)=C(N)Oc3n[nH]c(C)c32)cc1C (stereo not given),.,.,14,.,-28,.
CN(C[C@@H](Cc1cccc2ccccc12)N(C[C@H](Cc1ccccc1)N(CCc1ccccc1)N=O)N=O)N=O,12*,2,13,-13,20,0
CCOC(=O)N1CCN(c2c(NCc3ccc(F)cc3)c(=O)c2=O)CC1,.,.,10,-4,27,46
CCCc1ccc(Oc2cn[nH]c2-c2ccc(O)c(C)c2O)cc1,1,4,53*,10,-17,4
COc1ccc(NC(=O)Cc2ccc(-c3ccccc3)cc2)cn1,-3,26*,7,1,-23,96*
CCC(C)NC(=O)NC1C(NC(=O)NC(C)CC)N(C)C(=O)N1C (stereo not given),2,3,16,3,4,-1
CCOC(=O)c1c(NC(=O)C2C3C=CC(C3)C2C(=O)O)sc2c1CC(C)CC2 (stereo not given),-6,3,13,6,13,0
O=C1CC(c2ccccc2Br)c2cc3c(cc2N1)CCC3 (stereo not given),-2,21*,7,-2,-76,1
Cc1ccc(-c2nc3cc(N)ccc3o2)c(C)c1,-6,5,41*,16,5,-2
COc1ccc(OC)c(S(=O)(=O)Nc2ccc(O)c3ccccc23)c1,8,5,42*,-4,-27,0
CCC(CN1CCN(C)CC1)NC(=O)Cc1ccc2c(c1)CCC2 (stereo not given),.,.,46*,.,-33,.
COc1cccc(C2NC(=O)NC(O)(C(F)(F)F)C2C(=O)c2cccnc2)c1OC (stereo not given),19*,3,8,1,11,.
Cc1ccc(N(CC(=O)NCc2ccncc2)S(C)(=O)=O)c(C)c1,.,.,6,.,-26,.
CC(C)(C)C1=CC=C(C(C)(C)C)C(=O)C1=O,.,.,102*,2,-47,0
C=CCNC(=O)CSc1nc(-c2ccc(F)cc2)cc(C(F)(F)F)n1,.,.,16,.,-104,.
CN(C)S(=O)(=O)c1ccc(C(=O)Nc2nc(-c3ccccc3)c(C(=O)c3ccccc3)s2)cc1,1,6,19,-5,-12,-1
c1csc(CNc2ccc(NCc3cccs3)cc2)c1,.,.,16,.,-93,.
O=C1OC(c2cccs2)=N/C1=C\c1ccc(-c2ccccc2Cl)o1,-3,4,11,10,29,?
SMILES,HMGR II inh,MT stabilize HCS,PGE2 EP2 inh,Tb hexokinase,EP2 modulator,bCat nuc transl
CCc1ccc(S(=O)(=O)Nc2cc(SCC(=O)O)c(O)c3ccccc23)cc1,10*,3,10,4,-19,1
CC(=O)Nc1ccc(NC(=O)Cn2cnc3c(cnn3C(C)(C)C)c2=O)cc1,-5,5,9,-1,39,0
CCN(CC)CCNC(=O)c1c[nH]c2c(C)cccc2c1=O,.,.,10,.,-60,.
CCCNCc1cc(OC)c(OCc2ccccc2)cc1Br,19*,4,9,6,-13,0
O=C(Nc1ccc(N2CCCC2)c(Cl)c1)c1ccc2c(c1)OCCO2,9.6*,4,31,7,-35,.
CSc1cccc(-n2cc(-c3ccc4c(c3)OCO4)[nH]c2=O)c1,-2,19*,9,-1,-36,162*
COc1ccccc1C1(O)CCCN(C(=O)CCN2Cc3ccccc3C2=O)C1 (stereo not given),.,.,6,.,1,.
Cc1nc2c(-c3ccc(F)cc3)c(C)nn2c(C)c1CCC(=O)N1CCOCC1,-1,3,7,-16,1,.
Cc1cccc(NC(=O)CSc2nc3sc4c(c3c(=O)[nH]2)CCCC4)c1C,.,.,45*,.,-13,.
Oc1c(Cl)cc(C(c2cc(Cl)c(O)c(Cl)c2)C(c2cc(Cl)c(O)c(Cl)c2)c2cc(Cl)c(O)c(Cl)c2)cc1Cl,.,.,49*,.,28,.
CCOCc1nnc(NC(=O)Cc2c(F)cccc2Cl)s1,.,.,1,.,-24,.
Cc1ccc(CN2CCC(c3cc(-c4cccs4)n[nH]3)CC2)cc1,-2,3,8,-5,-112,1
Cc1cc(Nc2nc(Cl)c(Cl)cc2Cl)n(-c2ccccc2)n1,-3,17*,2,-5,57,3
COc1ccc(NC(=O)CCC2CCCC2)cc1OC,-4,3,15,5,22,0
CCOC(=O)c1nc(NCCc2ccccc2)sc1C,11*,2,8,0,-75,-3
CCCc1nc2sc3c(=O)[nH]cnc3c2c2c1CCCC2,.,.,7,-13,72*,5
CCc1ccc2[nH]c(=O)c(C(c3nnnn3Cc3ccccc3)N3CCN(CC)CC3)cc2c1 (stereo not given),.,.,7,.,-21,.
CCc1nc(N2CCN(Cc3ccc4c(c3)OCO4)CC2)c2oc3ccccc3c2n1,0,48*,3,0,-1,116*
COCCn1c(SCC(=O)N2CCc3ccccc32)nnc1-c1ccncc1,.,.,10,.,24,.
COCCn1c(N)nc2c1c(=O)[nH]c(=O)n2C,.,.,20,.,6,.
CC(=O)N=c1sc2nc3ccccc3nc2n1N(C(C)=O)C(C)=O,-1,2,81*,-28,24,0
COCCn1c(SCCOc2ccccc2)nc2ccccc2c1=O,-1,3,7,2,64*,0
CCC(C)(C)n1nnnc1C(c1cc2c(C)ccc(C)c2[nH]c1=O)N1CCCCC1 (stereo not given),.,.,18,.,18,.
Cc1ccc(C)c(/C(O)=C2/C(=O)C(=O)N(Cc3cccnc3)C2c2ccco2)c1 (stereo not given),.,.,12,.,-14,.
Cc1ccc2nc(SCC(=O)Nc3cc(C(F)(F)F)ccc3N3CCOCC3)[nH]c2c1,-3,22*,-1,-9,3,.
Nc1ccc(-c2nc3ncc(Cl)cc3[nH]2)cc1,.,.,10,.,-66,.
O=C(/C=C/c1ccccc1)N(Cc1nc2ccccc2c(=O)[nH]1)Cc1cccs1,.,.,10,.,63*,.
O=c1[nH]c(=O)c2sc3nc(C4CC4)cc(C(F)(F)F)c3c2[nH]1,.,.,13,.,16,.
CCc1ccc2[nH]c(=O)c(CN(Cc3ccccc3)Cc3nnnn3C3CCCCC3)cc2c1,.,.,17,.,74*,.
